Among the data in ChEMBL document CHEMBL3864163, “I. Discovery of a novel series of CXCR3 antagonists. Multiparametric optimization of N,N-disubstituted benzylamines” (Bioorg Med Chem Lett, 2016) are Stability, IC50 and Papp values, retold here.

Data set [1] is described as follows: Metabolic stability in mouse liver microsomes assessed as parent compound remaining in presence of NADPH by LC-MS/MS method. The format is ADME. A digest of the protocol:
(§1)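 Compound incubated with liver microsomes (human or mouse) plus NADPH at 37 °C. Loss of parent was followed by LC-MS-MS and reported as percent. Stability bands: low <40%, medium 40–60%, high >60%.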
On the technique in general: Microsomes from liver hold many membrane-bound enzymes, among them those of drug oxidation.

Data set [2] can be described thus: Metabolic stability in human liver microsomes assessed as parent compound remaining in presence of NADPH by LC-MS/MS method. The format is ADME. Put shortly:
as §1

For data set [3], the target named is T1, C-X-C chemokine receptor type 3 (Homo sapiens, UniProt P49682).
T1 sequence (P49682 whole entry): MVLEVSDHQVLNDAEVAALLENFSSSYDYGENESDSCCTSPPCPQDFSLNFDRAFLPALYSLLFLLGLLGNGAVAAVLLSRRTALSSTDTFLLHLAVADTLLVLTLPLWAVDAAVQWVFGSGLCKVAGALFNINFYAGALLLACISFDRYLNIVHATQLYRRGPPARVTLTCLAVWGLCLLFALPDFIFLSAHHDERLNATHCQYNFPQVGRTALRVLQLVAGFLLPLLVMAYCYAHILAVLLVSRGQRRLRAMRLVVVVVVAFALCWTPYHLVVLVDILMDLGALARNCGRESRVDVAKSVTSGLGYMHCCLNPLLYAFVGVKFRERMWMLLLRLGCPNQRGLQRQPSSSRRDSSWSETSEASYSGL
The data set is described as follows: Displacement of [125I]-CXCL10 from human recombinant CXCR3 transfected in Flp-In-CHO cell membranes after 60 mins by gamma counting method. In general terms: Loss of bound radioactivity is the signal in a displacement assay; it reports binding, not function.

Data set [4] in a line: Apparent permeability across human Caco2 cells after 2 hrs by LC-MS method. The conditions noted are these: Caco-2. The class given is ADME, cell-based. Put shortly: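 Caco-2 monolayers checked for integrity, then dosed alongside high- and low-permeability controls. Apical and basal samples taken at 2 h. Four transport conditions: A-B at pH 6.5/7.4 (0% or 0.5% BSA apical, 5% BSA basal), and A-B and B-A at pH 7.4/7.4 (0.5% BSA both sides). Compound quantified by LC/MS. Rapid transport defined as Papp >20 nm/s.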
On the technique in general: Passage across Caco-2 layers is used to estimate intestinal permeability.

A word on the IC50: it is the concentration that gives 50% inhibition. Usually Papp stands for the rate of passage across a membrane or cell layer, normalised by area and donor concentration.

For `COc1cc(CN(C)C(C)c2ccc3c(c2)CCO3)ccc1OCCN1C(=O)CN(C)C1=O` (centres undefined), the results for the Stability in data set [1] and in data set [2] were 26% and 28%, respectively. The IC50 in data set [3] was 202 nM.

Turning to `COc1cc(CN(Cc2ccncc2)C(C)c2ccc3c(c2)CCO3)ccc1OCCN1C(=O)CCC1=O` (centres undefined), the Stability is recorded as 42% in data set [1] and 41% in data set [2]. In addition, the IC50 in data set [3] came out at 130 nM.

Consider `COc1cc(CN(CC(C)=O)C(C)c2ccc3c(c2)CCO3)ccc1OCCN1C(=O)CCC1=O` (centres undefined), for which the figures for the Stability in data set [1] and in data set [2] were 0% and 2%, respectively. The 50% inhibitory concentration (IC50) in data set [3] is 202 nM.

For `COc1cc(CN(C)C(C)c2ccc3c(c2)CCO3)ccc1OCCN1C(=O)CSC1=O` (centres undefined), the Stability worked out at 7% in data set [1] and 4% in data set [2]. In data set [3], the IC50 turned out to be 120 nM.

As for `COc1cc(CN(CC(C)O)C(C)c2ccc3c(c2)CCO3)ccc1OCCN1C(=O)CCC1=O` (centres undefined), the values for the Stability in data set [1] and in data set [2] were 0% and 2%, respectively. For the same molecule, the IC50 in data set [3] came to 77 nM.

With `COc1cc(CNC(CC(C)C)c2ccc3c(c2)CCO3)ccc1OCCN1C(=O)CCC1=O` (centres undefined), in data set [3], the IC50 came out at 1800 nM.

Regarding `COc1cc(CN(CC23CCC(C(=O)O)(CC2)CC3)C(C)c2ccc3c(c2)CCO3)ccc1OCCN1C(=O)CCC1=O` (centres undefined), the figures for the Stability in data set [1] and in data set [2] were 79% and 71%, respectively. Moreover, the Papp at 2 h in data set [4] turned out to be 6.56 ×10⁻⁶ cm/s. In addition, the IC50 in data set [3] came out at 225 nM.

With `CCC(NCc1ccc(OCCN2C(=O)CCC2=O)c(OC)c1)c1ccc2c(c1)CCO2` (centres undefined), the IC50 in data set [3] turned out to be 1060 nM.

Regarding `COc1cc(CN(Cc2ccc(/C=C/C(=O)O)cc2)C(C)c2ccc3c(c2)CCO3)ccc1OCCN1C(=O)CCC1=O` (centres undefined), the values for the Stability in data set [1] and in data set [2] were 87% and 84%, respectively. For the same molecule, the Papp at 2 h in data set [4] amounted to 1.34 ×10⁻⁶ cm/s. Also, the half-maximal inhibitory concentration (IC50) in data set [3] amounted to 138 nM.

Consider `COc1cc(CN(CCCC(=O)O)C(c2ccc3c(c2)CCO3)C2CCCC2)ccc1OCCN1C(=O)CCC1=O` (centres undefined), for which the results for the Stability in data set [1] and in data set [2] were 94% and 92%, respectively. Moreover, in data set [4], the Papp at 2 h turned out to be 3.21 ×10⁻⁶ cm/s. The IC50 in data set [3] was 382 nM.

On to `COc1cc(CN(Cc2ccc(-c3nnn[nH]3)cc2)C(C)c2ccc3c(c2)CCO3)ccc1OCCN1C(=O)CCC1=O` (centres undefined), for which the Stability is recorded as 77% in data set [1] and 51% in data set [2]. Moreover, the Papp at 2 h in data set [4] amounted to 0.2 ×10⁻⁶ cm/s. Moreover, the half-inhibitory concentration (IC50) in data set [3] is 126 nM.

Take `CCC(c1ccc2c(c1)CCO2)N(CC)Cc1ccc(OCCN2C(=O)CCC2=O)c(OC)c1` (centres undefined): the Stability in data set [1] and in data set [2] was 5% throughout. Also, the IC50 in data set [3] was determined as 110 nM.

Consider `COc1cc(CNC(C)(C)c2ccc3c(c2)CCO3)ccc1OCCN1C(=O)CCC1=O`, for which, in data set [3], the IC50 stood at 780 nM.

`COc1cc(CN(C[C@H]2CC[C@H](C(=O)O)CC2)[C@H]2CCc3cc(Cl)ccc32)ccc1SCCN1C(=O)CCC1=O`: the Stability was 3% in data set [1] and 15% in data set [2]. The Papp at 2 h in data set [4] came to 7.24 ×10⁻⁶ cm/s.

As for `COc1cc(CN(Cc2ccc3c(c2)CCO3)C(C)c2ccc3c(c2)CCO3)ccc1OCCN1C(=O)CCC1=O` (centres undefined), the values for the Stability in data set [1] and in data set [2] were 24% and 28%, respectively. Moreover, the IC50 in data set [3] came out at 340 nM.

On to `COc1cc(CN(Cc2ccc(C(=O)O)cc2)[C@H](C)c2ccc(Cl)cc2)ccc1OCCN1C(=O)CCC1=O`, for which the Stability worked out at 100% in data set [1] and 98% in data set [2]. Further, in data set [4], the Papp at 2 h was 3.7 ×10⁻⁶ cm/s. The IC50 in data set [3] is 345 nM.

For `CCCC(c1ccc2c(c1)CCO2)N(C)Cc1ccc(OCCN2C(=O)CCC2=O)c(OC)c1` (centres undefined), the values for the Stability in data set [1] and in data set [2] were 8% and 9%, respectively. The IC50 in data set [3] came out at 110 nM.

`COc1cc(CN(C[C@H]2CC[C@H](C(=O)O)CC2)[C@@H]2CCc3cc(Cl)ccc32)ccc1OCCN1C(=O)CCC1=O`: the Stability in data set [1] is 55%; in data set [2], 54%. For the same molecule, in data set [4], the Papp at 2 h was 6.62 ×10⁻⁶ cm/s.

For the molecule `COc1cc(CN(CCO)C(C)c2ccc3c(c2)CCO3)ccc1OCCN1C(=O)CCC1=O` (centres undefined), the Stability in data set [1] is recorded as 4%; in data set [2], 3%. In addition, the IC50 in data set [3] turned out to be 82 nM.

For `COc1cc(CNCc2ccc3c(c2)CCO3)ccc1OCCN1C(=O)CCC1=O`, the Stability in data set [1] was 67%; in data set [2], 61%. Besides, the IC50 in data set [3] turned out to be 290 nM.

Turning to `COc1cc(CN(Cc2ccc(C(=O)O)cc2)C(c2ccc3c(c2)CCO3)C2CCCC2)ccc1OCCN1C(=O)CCC1=O` (centres undefined), in data set [2], the Stability was determined as 52%. In addition, in data set [3], the IC50 is 4200 nM.

For the molecule `COc1cc(CN(CC2CCCCC2)C(C)c2ccc3c(c2)CCO3)ccc1OCCN1C(=O)CCC1=O` (centres undefined), the values for the Stability in data set [1] and in data set [2] were 27% and 35%, respectively. Also, the IC50 in data set [3] is 52 nM.

Turning to `COc1cc(CN(C)[C@H](C)c2ccc3c(c2)CCO3)ccc1OCCN1C(=O)CCC1=O`, in data set [3], the IC50 turned out to be 790 nM.

Regarding `CCCC(NCc1ccc(OCCN2C(=O)CCC2=O)c(OC)c1)c1ccc2c(c1)CCO2` (centres undefined), the IC50 in data set [3] came out at 1200 nM.

For the molecule `COc1cc(CN(C)C(C)c2ccc3c(c2)CCO3)ccc1NCCN1C(=O)CCC1=O` (centres undefined), the IC50 in data set [3] is 443 nM.

Regarding `Cc1cc(CN(C)C(C)c2ccc3c(c2)CCO3)ccc1OCCN1C(=O)CCC1=O` (centres undefined), the Stability in data set [1] was found to be 19%; in data set [2], 29%. Besides, the IC50 in data set [3] turned out to be 230 nM.

For `COc1cc(CN(CCN)C(C)c2ccc3c(c2)CCO3)ccc1OCCN1C(=O)CCC1=O` (centres undefined), the Stability turned out to be 13% in data set [1] and 48% in data set [2]. Moreover, in data set [3], the IC50 is 2200 nM.

In the case of `COc1cc(CN(Cc2cccnc2)C(C)c2ccc3c(c2)CCO3)ccc1OCCN1C(=O)CCC1=O` (centres undefined), the Stability in data set [1] was found to be 29%; in data set [2], 19%. For the same molecule, in data set [3], the IC50 came out at 190 nM.

Turning to `COc1cc(CN(C)C(C)c2ccc3c(c2)CCO3)ccc1OCCN1C(=O)CNC1=O` (centres undefined), the Stability was found to be 55% in data set [1] and 60% in data set [2]. Moreover, the IC50 in data set [3] is 240 nM.

With `COc1cc(CN(Cc2ccc3c(c2)CCO3)CC(C)C)ccc1OCCN1C(=O)CCC1=O`, the Stability in data set [1] turned out to be 11%; in data set [2], 7%. In data set [3], the IC50 was determined as 70 nM.

Turning to `COc1cc(CN(CC(C)C)C(C)c2ccc3c(c2)CCO3)ccc1OCCN1C(=O)CCC1=O` (centres undefined), the Stability was found to be 9% in data set [1] and 2% in data set [2]. Also, the IC50 in data set [3] was 55 nM.

Take `COc1cc(CNC(c2ccc3c(c2)CCO3)C2CCCC2)ccc1OCCN1C(=O)CCC1=O` (centres undefined): the IC50 in data set [3] was 3260 nM.

As to `COc1cc(CN(C[C@H]2CC[C@H](C(=O)O)CC2)[C@H]2CCc3cc(Cl)ccc32)ccc1CCCN1C(=O)CCC1=O`, the figures for the Stability in data set [1] and in data set [2] were 24% and 36%, respectively. For the same molecule, in data set [4], the Papp at 2 h was 16.5 ×10⁻⁶ cm/s. In data set [3], the IC50 worked out at 1000 nM.

As for `COc1cc(CN(C)C(CC(C)C)c2ccc3c(c2)CCO3)ccc1OCCN1C(=O)CCC1=O` (centres undefined), the IC50 in data set [3] was found to be 330 nM.

Consider `COc1cc(CN(C[C@H]2CC[C@H](C(=O)OC)CC2)[C@H]2CCc3cc(Cl)ccc32)ccc1OCCN1C(=O)CCC1=O`, for which, in data set [3], the IC50 amounted to 840 nM.

With `COc1cc(CNC(C)c2ccc3c(c2)CCO3)ccc1OCCN1C(=O)CCC1=O` (centres undefined), the Stability in data set [1] was 62%; in data set [2], 61%. The half-inhibitory concentration (IC50) in data set [3] was determined as 607 nM.

Consider `CCC(c1ccc2c(c1)CCO2)N(Cc1ccc(OCCN2C(=O)CCC2=O)c(OC)c1)CC(C)C` (centres undefined), for which the Stability in data set [1] and in data set [2] was 19% in each case. For the same molecule, in data set [3], the IC50 was 38 nM.

In the case of `COc1cc(CN(C)[C@@H](C)c2ccc3c(c2)CCO3)ccc1OCCN1C(=O)CCC1=O`, the IC50 in data set [3] came out at 154 nM.

Turning to `CCC(c1ccc2c(c1)CCO2)N(Cc1ccc(C(=O)O)cc1)Cc1ccc(OCCN2C(=O)CCC2=O)c(OC)c1` (centres undefined), the figures for the Stability in data set [1] and in data set [2] were 78% and 60%, respectively. Besides, the Papp at 2 h in data set [4] is 1.46 ×10⁻⁶ cm/s. In addition, in data set [3], the IC50 stood at 160 nM.

As to `COc1cc(CN(Cc2ccc(F)cc2)C(C)c2ccc3c(c2)CCO3)ccc1OCCN1C(=O)CCC1=O` (centres undefined), the Stability was determined as 19% in data set [1] and 24% in data set [2]. In addition, the IC50 in data set [3] amounted to 97 nM.

For `CC(c1ccc2c(c1)CCO2)N(C)Cc1ccc(OCCN2C(=O)CCC2=O)c(Cl)c1` (centres undefined), the results for the Stability in data set [1] and in data set [2] were 17% and 14%, respectively. In addition, the IC50 in data set [3] amounted to 187 nM.
